Measurements taken from ChEMBL document CHEMBL1671716, “Antimicrobial susceptibility patterns for recent clinical isolates of anaerobic bacteria in South Korea” (2010).
Converted amounts (≈) assume the structure as drawn.

test system: Bacteroides caccae; experiment: Antimicrobial activity against Bacteroides caccae after 48 hrs by agar dilution method; assay type: functional
Summary of the method: (§1)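 MICs on clinical anaerobe isolates by the CLSI agar dilution method. Inoculum of 10^5 CFU applied with a Steers replicator. Plates incubated 48 h at 37°C in an anaerobic chamber.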

| Structure (SMILES) | MIC | MIC50 | MIC90 |
| --- | --- | --- | --- |
| O=C(N[C@H](CO)[C@H](O)c1ccc([N+](=O)[O-])cc1)C(Cl)Cl [CHLORAMPHENICOL] | 4 µg/mL (≈ 12.4 µM) | 4 µg/mL (≈ 12.4 µM) | 8 µg/mL (≈ 24.8 µM) |

test system: Parabacteroides distasonis; experiment: Antimicrobial activity against Bacteroides distasonis after 48 hrs by agar dilution method; assay type: functional; summary of the method: as §1

| Structure (SMILES) | MIC | MIC50 | MIC90 |
| --- | --- | --- | --- |
| O=C(N[C@H](CO)[C@H](O)c1ccc([N+](=O)[O-])cc1)C(Cl)Cl [CHLORAMPHENICOL] | 4 µg/mL (≈ 12.4 µM) | 4 µg/mL (≈ 12.4 µM) | 8 µg/mL (≈ 24.8 µM) |

test system: Phocaeicola vulgatus; experiment: Antimicrobial activity against Bacteroides vulgatus after 48 hrs by agar dilution method; assay type: functional; summary of the method: as §1

| Structure (SMILES) | MIC | MIC50 | MIC90 |
| --- | --- | --- | --- |
| O=C(N[C@H](CO)[C@H](O)c1ccc([N+](=O)[O-])cc1)C(Cl)Cl [CHLORAMPHENICOL] | 4 µg/mL (≈ 12.4 µM) | 4 µg/mL (≈ 12.4 µM) | 8 µg/mL (≈ 24.8 µM) |

test system: Bacteroides ovatus; experiment: Antimicrobial activity against Bacteroides ovatus after 48 hrs by agar dilution method; assay type: functional; summary of the method: as §1

| Structure (SMILES) | MIC | MIC50 | MIC90 |
| --- | --- | --- | --- |
| O=C(N[C@H](CO)[C@H](O)c1ccc([N+](=O)[O-])cc1)C(Cl)Cl [CHLORAMPHENICOL] | 4 µg/mL (≈ 12.4 µM) | 4 µg/mL (≈ 12.4 µM) | 8 µg/mL (≈ 24.8 µM) |

test system: Bacteroides fragilis; experiment: Antimicrobial activity against Bacteroides fragilis assessed as percent resistant isolates after 48 hrs by agar dilution method; assay type: functional
Summary of the method: (§2)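 CLSI agar dilution on recent Korean clinical anaerobe isolates. Inoculum 10^5 CFU per spot by replicator. Plates incubated in an anaerobic chamber at 37°C for 48 h. For piperacillin plus tazobactam, tazobactam was held constant at 4 μg/ml. Resistance and susceptibility rates derived from MICs.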

| Structure (SMILES) | Activity |
| --- | --- |
| O=C(N[C@H](CO)[C@H](O)c1ccc([N+](=O)[O-])cc1)C(Cl)Cl [CHLORAMPHENICOL] | 0% |

test system: Bacteroides thetaiotaomicron; experiment: Antimicrobial activity against Bacteroides thetaiotaomicron assessed as percent susceptible isolates after 48 hrs by agar dilution method; assay type: functional

| Structure (SMILES) | Activity |
| --- | --- |
| O=C(N[C@H](CO)[C@H](O)c1ccc([N+](=O)[O-])cc1)C(Cl)Cl [CHLORAMPHENICOL] | 98% |

test system: Bacteroides caccae; experiment: Antimicrobial activity against Bacteroides caccae assessed as percent susceptible isolates after 48 hrs by agar dilution method; assay type: functional

| Structure (SMILES) | Activity |
| --- | --- |
| O=C(N[C@H](CO)[C@H](O)c1ccc([N+](=O)[O-])cc1)C(Cl)Cl [CHLORAMPHENICOL] | 98% |

test system: Phocaeicola vulgatus; experiment: Antimicrobial activity against Bacteroides vulgatus assessed as percent susceptible isolates after 48 hrs by agar dilution method; assay type: functional

| Structure (SMILES) | Activity |
| --- | --- |
| O=C(N[C@H](CO)[C@H](O)c1ccc([N+](=O)[O-])cc1)C(Cl)Cl [CHLORAMPHENICOL] | 98% |

test system: Prevotella intermedia; experiment: Antimicrobial activity against Prevotella intermedia after 48 hrs by agar dilution method; assay type: functional
Summary of the method: (§3)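 CLSI agar dilution (M11-A7); inoculum 10^5 CFU applied by replicator; plates incubated anaerobically 48 h at 37°C. For piperacillin-tazobactam, tazobactam held constant at 4 μg/ml.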

| Structure (SMILES) | MIC | MIC50 | MIC90 |
| --- | --- | --- | --- |
| O=C(N[C@H](CO)[C@H](O)c1ccc([N+](=O)[O-])cc1)C(Cl)Cl [CHLORAMPHENICOL] | 0.5 µg/mL (≈ 1.55 µM) | 0.5 µg/mL (≈ 1.55 µM) | 1 µg/mL (≈ 3.09 µM) |

test system: Prevotella bivia; experiment: Antimicrobial activity against Prevotella bivia after 48 hrs by agar dilution method; assay type: functional; summary of the method: as §3

| Structure (SMILES) | MIC50 | MIC90 |
| --- | --- | --- |
| O=C(N[C@H](CO)[C@H](O)c1ccc([N+](=O)[O-])cc1)C(Cl)Cl [CHLORAMPHENICOL] | 4 µg/mL (≈ 12.4 µM) | 8 µg/mL (≈ 24.8 µM) |

test system: Prevotella intermedia; experiment: Antimicrobial activity against Prevotella intermedia assessed as percent susceptible isolates after 48 hrs by agar dilution method; assay type: functional; summary of the method: as §3

| Structure (SMILES) | Activity |
| --- | --- |
| O=C(N[C@H](CO)[C@H](O)c1ccc([N+](=O)[O-])cc1)C(Cl)Cl [CHLORAMPHENICOL] | 100% |

test system: Prevotella bivia; experiment: Antimicrobial activity against Prevotella bivia assessed as percent susceptible isolates after 48 hrs by agar dilution method; assay type: functional; summary of the method: as §3

| Structure (SMILES) | Activity |
| --- | --- |
| O=C(N[C@H](CO)[C@H](O)c1ccc([N+](=O)[O-])cc1)C(Cl)Cl [CHLORAMPHENICOL] | 100% |

test system: Prevotella buccae; experiment: Antimicrobial activity against Prevotella buccae assessed as percent susceptible isolates after 48 hrs by agar dilution method; assay type: functional, Segatella buccae; summary of the method: as §3

| Structure (SMILES) | Activity |
| --- | --- |
| O=C(N[C@H](CO)[C@H](O)c1ccc([N+](=O)[O-])cc1)C(Cl)Cl [CHLORAMPHENICOL] | 100% |

test system: Hoylesella oralis; experiment: Antimicrobial activity against Prevotella oralis assessed as percent resistant isolates after 48 hrs by agar dilution method; assay type: functional; summary of the method: as §2

| Structure (SMILES) | Activity |
| --- | --- |
| O=C(N[C@H](CO)[C@H](O)c1ccc([N+](=O)[O-])cc1)C(Cl)Cl [CHLORAMPHENICOL] | 0% |

test system: Fusobacterium mortiferum; experiment: Antimicrobial activity against Fusobacterium mortiferum after 48 hrs by agar dilution method; assay type: functional; summary of the method: as §3

| Structure (SMILES) | MIC |
| --- | --- |
| O=C(N[C@H](CO)[C@H](O)c1ccc([N+](=O)[O-])cc1)C(Cl)Cl [CHLORAMPHENICOL] | 0.13 µg/mL (≈ 0.402 µM) |

test system: Parvimonas micra; experiment: Antimicrobial activity against Peptostreptococcus micros assessed as percent susceptible isolates after 48 hrs by agar dilution method; assay type: functional; summary of the method: as §2

| Structure (SMILES) | Activity |
| --- | --- |
| O=C(N[C@H](CO)[C@H](O)c1ccc([N+](=O)[O-])cc1)C(Cl)Cl [CHLORAMPHENICOL] | 0% |

test system: Peptoniphilus asaccharolyticus; experiment: Antimicrobial activity against Peptoniphilus asaccharolyticus after 48 hrs by agar dilution method; assay type: functional; summary of the method: as §3

| Structure (SMILES) | MIC50 | MIC90 |
| --- | --- | --- |
| O=C(N[C@H](CO)[C@H](O)c1ccc([N+](=O)[O-])cc1)C(Cl)Cl [CHLORAMPHENICOL] | 2 µg/mL (≈ 6.19 µM) | 4 µg/mL (≈ 12.4 µM) |

test system: Finegoldia magna; experiment: Antimicrobial activity against Finegoldia magna after 48 hrs by agar dilution method; assay type: functional; summary of the method: as §3

| Structure (SMILES) | MIC50 | MIC90 |
| --- | --- | --- |
| O=C(N[C@H](CO)[C@H](O)c1ccc([N+](=O)[O-])cc1)C(Cl)Cl [CHLORAMPHENICOL] | 4 µg/mL (≈ 12.4 µM) | 4 µg/mL (≈ 12.4 µM) |

test system: Clostridium perfringens; experiment: Antimicrobial activity against Clostridium perfringens after 48 hrs by agar dilution method; assay type: functional

| Structure (SMILES) | MIC50 | MIC90 |
| --- | --- | --- |
| O=C(N[C@H](CO)[C@H](O)c1ccc([N+](=O)[O-])cc1)C(Cl)Cl [CHLORAMPHENICOL] | 4 µg/mL (≈ 12.4 µM) | 4 µg/mL (≈ 12.4 µM) |

test system: Clostridium perfringens; experiment: Antimicrobial activity against Clostridium perfringens assessed as percent susceptible isolates after 48 hrs by agar dilution method; assay type: functional

| Structure (SMILES) | Activity |
| --- | --- |
| O=C(N[C@H](CO)[C@H](O)c1ccc([N+](=O)[O-])cc1)C(Cl)Cl [CHLORAMPHENICOL] | 100% |

test system: Clostridioides difficile; experiment: Antimicrobial activity against Clostridium difficile after 48 hrs by agar dilution method; assay type: functional

| Structure (SMILES) | MIC50 | MIC90 |
| --- | --- | --- |
| O=C(N[C@H](CO)[C@H](O)c1ccc([N+](=O)[O-])cc1)C(Cl)Cl [CHLORAMPHENICOL] | 4 µg/mL (≈ 12.4 µM) | 16 µg/mL (≈ 49.5 µM) |

test system: Actinomyces israelii; experiment: Antimicrobial activity against Actinomyces israelii after 48 hrs by agar dilution method; assay type: functional; summary of the method: as §1

| Structure (SMILES) | MIC | MIC50 | MIC90 |
| --- | --- | --- | --- |
| O=C(N[C@H](CO)[C@H](O)c1ccc([N+](=O)[O-])cc1)C(Cl)Cl [CHLORAMPHENICOL] | 1 µg/mL (≈ 3.09 µM) | 1 µg/mL (≈ 3.09 µM) | 2 µg/mL (≈ 6.19 µM) |

test system: Schaalia meyeri; experiment: Antimicrobial activity against Actinomyces meyeri after 48 hrs by agar dilution method; assay type: functional; summary of the method: as §1

| Structure (SMILES) | MIC | MIC50 | MIC90 |
| --- | --- | --- | --- |
| O=C(N[C@H](CO)[C@H](O)c1ccc([N+](=O)[O-])cc1)C(Cl)Cl [CHLORAMPHENICOL] | 1 µg/mL (≈ 3.09 µM) | 1 µg/mL (≈ 3.09 µM) | 2 µg/mL (≈ 6.19 µM) |

test system: Schaalia meyeri; experiment: Antimicrobial activity against Actinomyces meyeri assessed as percent resistant isolates after 48 hrs by agar dilution method; assay type: functional; summary of the method: as §2

| Structure (SMILES) | Activity |
| --- | --- |
| O=C(N[C@H](CO)[C@H](O)c1ccc([N+](=O)[O-])cc1)C(Cl)Cl [CHLORAMPHENICOL] | 0% |

test system: Actinomyces naeslundii; experiment: Antimicrobial activity against Actinomyces naeslundii assessed as percent resistant isolates after 48 hrs by agar dilution method; assay type: functional; summary of the method: as §2

| Structure (SMILES) | Activity |
| --- | --- |
| O=C(N[C@H](CO)[C@H](O)c1ccc([N+](=O)[O-])cc1)C(Cl)Cl [CHLORAMPHENICOL] | 0% |

test system: Bifidobacterium adolescentis; experiment: Antimicrobial activity against Bifidobacterium adolescentis after 48 hrs by agar dilution method; assay type: functional; summary of the method: as §1

| Structure (SMILES) | MIC | MIC50 | MIC90 |
| --- | --- | --- | --- |
| O=C(N[C@H](CO)[C@H](O)c1ccc([N+](=O)[O-])cc1)C(Cl)Cl [CHLORAMPHENICOL] | 1 µg/mL (≈ 3.09 µM) | 1 µg/mL (≈ 3.09 µM) | 2 µg/mL (≈ 6.19 µM) |

test system: Eggerthella lenta; experiment: Antimicrobial activity against Eubacterium lentum assessed as percent susceptible isolates after 48 hrs by agar dilution method; assay type: functional; summary of the method: as §3

| Structure (SMILES) | Activity |
| --- | --- |
| O=C(N[C@H](CO)[C@H](O)c1ccc([N+](=O)[O-])cc1)C(Cl)Cl [CHLORAMPHENICOL] | 92% |

test system: Eggerthella lenta; experiment: Antimicrobial activity against Eubacterium lentum assessed as percent resistant isolates after 48 hrs by agar dilution method; assay type: functional; summary of the method: as §2

| Structure (SMILES) | Activity |
| --- | --- |
| O=C(N[C@H](CO)[C@H](O)c1ccc([N+](=O)[O-])cc1)C(Cl)Cl [CHLORAMPHENICOL] | 0% |

test system: Eubacterium sp.; experiment: Antimicrobial activity against Eubacterium sp. after 48 hrs by agar dilution method; assay type: functional; summary of the method: as §3

| Structure (SMILES) | MIC | MIC50 | MIC90 |
| --- | --- | --- | --- |
| O=C(N[C@H](CO)[C@H](O)c1ccc([N+](=O)[O-])cc1)C(Cl)Cl [CHLORAMPHENICOL] | 1 µg/mL (≈ 3.09 µM) | 1 µg/mL (≈ 3.09 µM) | 2 µg/mL (≈ 6.19 µM) |
